Results reported in ChEMBL document CHEMBL1123780, “2'-Fluorinated arabinonucleosides of 5-(2-haloalkyl)uracil: synthesis and antiviral activity” (1987).
≈ marks a conversion by molar mass, not a printed value.

Columns and labels:
HEp-2 [1] = assay: Proliferation of Hep-2 cells by propagation on day 4 by measuring optical density (absorbance) at 330 ug/mL; type: functional, Homo sapiens
How it was run: (§1)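 Cells were suspended in medium with compound and seeded at low density in 24-well dishes (Vero 5×10^4, HEp-2 1×10^5 cells/well), four wells per condition, and grown 4 days. Cells were stained with 0.01% neutral red in PBS for 2 h at 37 °C, washed, dried, and dissolved in ethanol/0.1 M NaH₂PO₄ (1:1). OD was read at 546 nm, taken as proportional to cell number.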

[2] = Antiviral activity against VZV (Ellen) in human lung fibroblast (HLF-1) cells; type: functional
[3] = Antiviral activity against HSV-2 (G) in Primary Rabbit Kidney (PRK) cells; type: functional; settings: Oryctolagus cuniculus
Vero [4] = assay: Proliferation of Vero cells by propagation on day 4 by measuring optical density (absorbance) at 100 ug/mL; type: functional, Chlorocebus sabaeus; how it was run: as §1
HEp-2 [5] = assay: Antiviral activity against HSV-1 (Brand) in human epithelial (Hep-2) cells; type: functional
How it was run: (§2)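 CPE inhibition: serial 3-fold compound dilutions in E-MEM, then virus and cell suspension (E-MEM plus 15% fetal calf serum) added together. Cell input set for a confluent monolayer in 1-2 days, virus input for 90-100% CPE in infected controls at 3 days. Plates then fixed and stained, and CPE estimated against infected untreated controls. Uninfected compound-treated cells included.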

Vero [6] = assay: Proliferation of Vero cells by propagation on day 4 by measuring optical density (absorbance) at 330 ug/mL; type: functional, Chlorocebus sabaeus; how it was run: as §1
HEp-2 [7] = assay: Antiviral activity against HSV-2 (K979) in human epithelial (Hep-2) cells; type: functional; how it was run: as §2
Vero [8] = assay: Antiviral activity against HSV-2 (K979) in Vero cells; type: functional; settings: Chlorocebus sabaeus; how it was run: as §2
HEp-2 [9] = assay: Proliferation of Hep-2 cells by propagation on day 4 by measuring optical density (absorbance) at 100 ug/mL; type: functional, Homo sapiens; how it was run: as §1
[10] = Antiviral activity against HSV-1 (KOS) in Primary Rabbit Kidney (PRK) cells; type: functional; settings: Oryctolagus cuniculus
Vero [11] = assay: Proliferation of Vero cells by propagation on day 4 by measuring optical density (absorbance) at 30 ug/mL; type: functional, Chlorocebus sabaeus; how it was run: as §1
Vero [12] = assay: Antiviral activity against HSV-1 (Brand) in Vero cells; type: functional; settings: Chlorocebus sabaeus; how it was run: as §2
HEp-2 [13] = assay: Proliferation of Hep-2 cells by propagation on day 4 by measuring optical density (absorbance) at 30 ug/mL; type: functional, Homo sapiens; how it was run: as §1

For `Cc1cn([C@@H]2O[C@H](CO)[C@@H](O)[C@@H]2F)c(=O)[nH]c1=O` [5-METHYL-2'-FLUOROARAURACIL], the Control (HEp-2 [1]) was 0%, the MIC [2] was 0.001 µg/mL (≈ 0.00384 µM) and the MIC [3] was 0.02 µg/mL (≈ 0.0769 µM). For the same compound, the Control (Vero [4]) was 6%, the MIC (HEp-2 [5]) was 0.3 µg/mL (≈ 1.15 µM) and the Control (Vero [6]) was 0%. It also gave an MIC (HEp-2 [7]) of 0.1 µg/mL (≈ 0.384 µM), an MIC (Vero [8]) of 0.3 µg/mL (≈ 1.15 µM) and a Control (HEp-2 [9]) of 3%. For the same compound, the MIC [10] was 0.04 µg/mL (≈ 0.154 µM), the Control (Vero [11]) was 7% and the MIC (Vero [12]) was 0.03 µg/mL (≈ 0.115 µM). The Control (HEp-2 [13]) was 36%.
Compound `O=c1[nH]c(=O)n(C2O[C@H](CO)[C@@H](O)[C@@H]2O)cc1CCCl` (stereo partly drawn) has an MIC (HEp-2 [5]) of 30 µg/mL (≈ 97.8 µM), an MIC (HEp-2 [7]) of 100 µg/mL (≈ 326 µM) and an MIC (Vero [8]) of 100 µg/mL (≈ 326 µM). For the same compound, the MIC (Vero [12]) was 30 µg/mL (≈ 97.8 µM).
Work on `O=c1[nH]c(=O)n([C@H]2C[C@H](O)[C@@H](CO)O2)cc1CCF` yielded a Control (HEp-2 [1]) of 60%, an MIC [2] of 3 µg/mL (≈ 10.9 µM) and an MIC [3] of 1.5 µg/mL (≈ 5.47 µM). The Control (Vero [4]) was 97%, the MIC (HEp-2 [5]) was 0.03 µg/mL (≈ 0.109 µM) and the Control (Vero [6]) was 71%. For the same compound, the MIC (HEp-2 [7]) was 1 µg/mL (≈ 3.65 µM), the MIC (Vero [8]) was 3 µg/mL (≈ 10.9 µM) and the Control (HEp-2 [9]) was 86%. For the same compound, the MIC [10] was 0.58 µg/mL (≈ 2.11 µM), the Control (Vero [11]) was 94% and the MIC (Vero [12]) was 0.1 µg/mL (≈ 0.365 µM). It also gave a Control (HEp-2 [13]) of 97%.
`NC1=NC(=O)C2N=CN(COCCO)C2=N1` (stereo not drawn) gave a Control (HEp-2 [1]) of 41%, an MIC [3] of 0.04 µg/mL (≈ 0.178 µM) and a Control (Vero [4]) of 73%. It also gave an MIC (HEp-2 [5]) of 1 µg/mL (≈ 4.44 µM), a Control (Vero [6]) of 56% and an MIC (HEp-2 [7]) of 3 µg/mL (≈ 13.3 µM). It also gave an MIC (Vero [8]) of 1 µg/mL (≈ 4.44 µM), a Control (HEp-2 [9]) of 78% and an MIC [10] of 0.06 µg/mL (≈ 0.266 µM). It also gave a Control (Vero [11]) of 77%, an MIC (Vero [12]) of 0.003 µg/mL (≈ 0.0133 µM) and a Control (HEp-2 [13]) of 89%.
Compound `O=c1[nH]c(=O)n([C@@H]2O[C@H](CO)[C@@H](O)[C@@H]2F)cc1I` [FIALURIDINE] has a Control (HEp-2 [1]) of 0%, an MIC [2] of 0.003 µg/mL (≈ 0.00806 µM) and an MIC [3] of 0.02 µg/mL (≈ 0.0538 µM). For the same compound, the Control (Vero [4]) was 6%, the MIC (HEp-2 [5]) was 0.01 µg/mL (≈ 0.0269 µM) and the Control (Vero [6]) was 0%. The MIC (HEp-2 [7]) was 0.1 µg/mL (≈ 0.269 µM), the MIC (Vero [8]) was 0.1 µg/mL (≈ 0.269 µM) and the Control (HEp-2 [9]) was 13%. It also gave an MIC [10] of 0.02 µg/mL (≈ 0.0538 µM), a Control (Vero [11]) of 37% and an MIC (Vero [12]) of 0.01 µg/mL (≈ 0.0269 µM). The Control (HEp-2 [13]) was 49%.
Work on `O=c1[nH]c(=O)n([C@@H]2O[C@H](CO)[C@@H](O)[C@@H]2F)cc1CCCl` yielded a Control (HEp-2 [1]) of 68%, an MIC [2] of 0.1 µg/mL (≈ 0.324 µM) and an MIC [3] of 2 µg/mL (≈ 6.48 µM). For the same compound, the Control (Vero [4]) was 74%, the MIC (HEp-2 [5]) was 0.1 µg/mL (≈ 0.324 µM) and the Control (Vero [6]) was 63%. For the same compound, the MIC (HEp-2 [7]) was 1 µg/mL (≈ 3.24 µM), the MIC (Vero [8]) was 10 µg/mL (≈ 32.4 µM) and the Control (HEp-2 [9]) was 107%. For the same compound, the MIC [10] was 0.3 µg/mL (≈ 0.972 µM), the Control (Vero [11]) was 75% and the MIC (Vero [12]) was 0.3 µg/mL (≈ 0.972 µM). It also gave a Control (HEp-2 [13]) of 116%.
For `O=c1[nH]c(=O)n([C@H]2C[C@H](O)[C@@H](CO)O2)cc1I` [IDOXURIDINE], the Control (HEp-2 [1]) was 0%, the MIC [2] was 10 µg/mL (≈ 28.2 µM) and the MIC [3] was 0.91 µg/mL (≈ 2.57 µM). It also gave a Control (Vero [4]) of 34%, an MIC (HEp-2 [5]) of 0.3 µg/mL (≈ 0.847 µM) and a Control (Vero [6]) of 16%. The MIC (HEp-2 [7]) was 0.3 µg/mL (≈ 0.847 µM), the MIC (Vero [8]) was 1 µg/mL (≈ 2.82 µM) and the Control (HEp-2 [9]) was 20%. For the same compound, the MIC [10] was 0.2 µg/mL (≈ 0.565 µM), the Control (Vero [11]) was 61% and the MIC (Vero [12]) was 0.1 µg/mL (≈ 0.282 µM). The Control (HEp-2 [13]) was 61%.
`O=c1[nH]c(=O)n([C@H]2C[C@H](O)[C@@H](CO)O2)cc1/C=C/Br` [BRIVUDINE] gave a Control (HEp-2 [1]) of 31%, an MIC [2] of 0.001 µg/mL (≈ 0.003 µM) and an MIC [3] of 2.3 µg/mL (≈ 6.9 µM). The Control (Vero [4]) was 71%, the MIC (HEp-2 [5]) was 0.01 µg/mL (≈ 0.03 µM) and the Control (Vero [6]) was 55%. The MIC (HEp-2 [7]) was 3 µg/mL (≈ 9.01 µM), the MIC (Vero [8]) was 30 µg/mL (≈ 90.1 µM) and the Control (HEp-2 [9]) was 68%. It also gave an MIC [10] of 0.007 µg/mL (≈ 0.021 µM), a Control (Vero [11]) of 74% and an MIC (Vero [12]) of 0.001 µg/mL (≈ 0.003 µM). The Control (HEp-2 [13]) was 79%.
`Nc1nc(=O)n([C@@H]2O[C@H](CO)[C@@H](O)[C@H]2F)cc1I` showed a Control (HEp-2 [1]) of 13%, an MIC [2] of 0.01 µg/mL (≈ 0.0269 µM) and an MIC [3] of 0.03 µg/mL (≈ 0.0808 µM). For the same compound, the Control (Vero [4]) was 43%, the MIC (HEp-2 [5]) was 0.01 µg/mL (≈ 0.0269 µM) and the Control (Vero [6]) was 24%. The MIC (HEp-2 [7]) was 0.03 µg/mL (≈ 0.0808 µM), the MIC (Vero [8]) was 0.1 µg/mL (≈ 0.269 µM) and the Control (HEp-2 [9]) was 32%. For the same compound, the MIC [10] was 0.02 µg/mL (≈ 0.0539 µM), the Control (Vero [11]) was 68% and the MIC (Vero [12]) was 0.01 µg/mL (≈ 0.0269 µM). The Control (HEp-2 [13]) was 64%.
With `O=c1[nH]c(=O)n([C@@H]2O[C@H](CO)[C@@H](O)[C@@H]2F)cc1CCF` the Control (HEp-2 [1]) was 72%, the MIC [2] was 0.03 µg/mL (≈ 0.103 µM) and the MIC [3] was 0.2 µg/mL (≈ 0.684 µM). It also gave a Control (Vero [4]) of 87%, an MIC (HEp-2 [5]) of 0.03 µg/mL (≈ 0.103 µM) and a Control (Vero [6]) of 90%. It also gave an MIC (HEp-2 [7]) of 0.1 µg/mL (≈ 0.342 µM), an MIC (Vero [8]) of 0.3 µg/mL (≈ 1.03 µM) and a Control (HEp-2 [9]) of 105%. For the same compound, the MIC [10] was 0.2 µg/mL (≈ 0.684 µM), the Control (Vero [11]) was 98% and the MIC (Vero [12]) was 0.03 µg/mL (≈ 0.103 µM). It also gave a Control (HEp-2 [13]) of 113%.
Compound `O=c1[nH]c(=O)n([C@H]2C[C@H](O)[C@@H](CO)O2)cc1CCCl` has a Control (HEp-2 [1]) of 86%, an MIC [2] of 0.01 µg/mL (≈ 0.0344 µM) and an MIC [3] of 2.1 µg/mL (≈ 7.22 µM). It also gave a Control (Vero [4]) of 91%, an MIC (HEp-2 [5]) of 0.03 µg/mL (≈ 0.103 µM) and a Control (Vero [6]) of 82%. It also gave an MIC (HEp-2 [7]) of 3 µg/mL (≈ 10.3 µM), an MIC (Vero [8]) of 30 µg/mL (≈ 103 µM) and a Control (HEp-2 [9]) of 99%. For the same compound, the MIC [10] was 0.14 µg/mL (≈ 0.482 µM), the Control (Vero [11]) was 84% and the MIC (Vero [12]) was 0.01 µg/mL (≈ 0.0344 µM). For the same compound, the Control (HEp-2 [13]) was 104%.
